bIAP inhibitor – bovine intestinal alkaline phosphatase inhibitors, primary screen, selectivity assay for TNAP inhibitor project, biochemical, bovine IAP, CDP-star luminescence; inhibition, % at 20 µM; 190,000 tested, under 10 active; alkaline phosphatase, intestinal [Bos taurus]; purified bovine IAP, 30 min;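 active means over 50% inhibition of intestinal alkaline phosphatase at 20 µM in the single-dose screen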
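Assay system: bovine IAP enzyme; medium: DEA buffer 100 mM, pH 9.8, with MgCl2 1.0 mM, ZnCl2 0.02 mM; doses: 20 µM single dose; incubation: enzyme reaction for 30 min at room temperature; detection: CDP-star luminescence signal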
hIAP block – human IAP inhibitors, primary screen, biochemical, luminescence, uHTS | Intestinal-type alkaline phosphatase (Homo sapiens), P09923 | purified IAP, CDP-Star luminescence, 30 min | inhibition, % at 10 µM | 330,000 compounds, 0.12% hits | AID 2544, 2010;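 active means inhibition reaching a set limit with compound at 10 µM in the primary screen, cut at about 35% in these data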;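 further: plate controls were DMSO wells with enzyme for no effect and no-enzyme buffer wells for full effect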
Target sequence (P09923 whole entry, looked up): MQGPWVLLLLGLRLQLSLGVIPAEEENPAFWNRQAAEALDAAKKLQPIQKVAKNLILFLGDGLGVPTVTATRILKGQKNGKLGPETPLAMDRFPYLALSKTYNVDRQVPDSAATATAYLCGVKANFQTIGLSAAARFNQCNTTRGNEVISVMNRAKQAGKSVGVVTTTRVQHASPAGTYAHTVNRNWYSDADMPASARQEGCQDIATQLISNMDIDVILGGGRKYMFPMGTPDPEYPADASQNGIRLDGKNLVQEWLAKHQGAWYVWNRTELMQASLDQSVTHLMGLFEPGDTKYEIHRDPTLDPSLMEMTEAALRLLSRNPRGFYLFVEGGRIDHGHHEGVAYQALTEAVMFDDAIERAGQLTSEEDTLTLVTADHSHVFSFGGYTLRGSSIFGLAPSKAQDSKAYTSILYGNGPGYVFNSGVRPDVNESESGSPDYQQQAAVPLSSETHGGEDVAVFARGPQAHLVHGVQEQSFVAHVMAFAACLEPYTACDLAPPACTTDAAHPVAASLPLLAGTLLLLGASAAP
mIAP act – activators of mouse IAP, primary screen, biochemical, luminescence, uHTS; muIAP, CDP-Star luminescence, 30 min; active compounds read high; 1 = vehicle-only enzyme signal, 0 = enzyme-free wells; activation factor at 10 µM; 330,000 compounds, 0.24% hits; AID 2805, 2010;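 active means activation factor of at least 2 at 20 µM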
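Assay system: mouse IAP enzyme / Compound: DMSO-dissolved test compounds / Timing: 30 min, room temperature / Measured by: luminescence from enzymatic CDP-Star hydrolysis / Control set: DMSO-only wells, enzyme-free buffer wells as negative control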
mIAP block – inhibitors of mouse IAP, primary screen, biochemical, luminescence, uHTS; intestinal alkaline phosphatase [Mus musculus]; purified mouse IAP, CDP-Star luminescence, 30 min; inhibition, % at 10 µM; 330,000 compounds, 0.2% hits;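 active means inhibition of at least 40% at 10 µM in the primary screen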;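 further: plate controls were DMSO with enzyme for no effect and no enzyme wells for full effect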
bIAP activator – bovine intestinal alkaline phosphatase activators, primary screen, biochemical, bovine IAP, CDP-star luminescence | alkaline phosphatase, intestinal [Bos taurus] | AID 1016, 2008 | 200,000 compounds, 0.17% hits | activation factor at 20 µM | purified bovine IAP, 30 min; active compounds read high; fold of DMSO-control signal, blank-subtracted;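 active means activation factor of 2 or more at 20 µM, a signal rise over negative controls twice the positive control's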
hIAP activ – human IAP activators, primary screen, biochemical, luminescence, uHTS; Intestinal-type alkaline phosphatase (Homo sapiens), P09923; activation factor at 10 µM; purified human IAP, CDP-Star luminescence, 30 min; active compounds read high; 1 = vehicle-only enzyme, 0 = enzyme-free background; AID 2524, 2010; 330,000 compounds, 0.16% hits;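 active means activation factor of the enzyme at least 2-fold when tested at 20 µM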
hIAP act conf – human IAP activators, confirmation, biochemical, luminescence, single concentration, uHTS hits; shares compounds with hIAP activ; purified IAP, CDP-Star luminescence, 30 min; active compounds read low; activation (%Activity, negative = activation), % at 8.3 µM; 880 compounds, 10% hits;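 active means at least twofold enzyme activation in any of six single-dose repeats, which the averaged readout prints as negative percent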
mIAP inh conf – inhibitors of mouse IAP, confirmation, biochemical, luminescence, single concentration. shares compounds with mIAP block. 11,000 compounds, 4.7% hits. AID 434971, 2010. purified mouse IAP, CDP-Star luminescence, 30 min. inhibition, % at 10 µM;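 active means inhibition of at least 40% at 10 µM in either of the two replicates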;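 further: plate controls were DMSO wells with enzyme for no effect and buffer wells lacking enzyme for full effect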
The depositor's hits bear a star; i = inactive; x = not tested or not shown. Shown are actives, neighbours in structure and some others; about 0.72% of the full set was active somewhere.

SMILES | bIAP inhibitor | hIAP block | mIAP act | mIAP block | bIAP activator | hIAP activ | hIAP act conf | others
COc1cccc(Cn2cccc(NC(=O)NCc3ccccc3)c2=O)c1 | x | 38* | 0.95 | 5 | x | 0.61 | 9
Cc1nc(SCC(=O)Nc2ccc(OCc3ccccc3)cc2)n[nH]1 | -3 | -39 | 0.93 | 7 | 1 | 1.4 | x
Cn1ccnc1C1CCCCN1C(=O)c1cc(COc2ccc(F)cc2Cl)on1 (stereo unspecified) | -3 | 29 | 0.95 | 5 | 1 | 0.71 | x
Cc1ccc(C)c(N=Cc2cc3c(cc2[N+](=O)[O-])OCO3)c1 | 8 | 4 | 0.67 | 33 | 0.9 | 0.96 | x
Cn1cc(/C=C(\NC(=O)c2ccccc2Cl)C(=O)NCCN2CCOCC2)c2ccccc21 | x | 38* | 0.93 | 7 | x | 0.62 | 14
COc1cc(CN2CCc3ccc(NC(=O)CCc4ccccc4OC)cc3C2)ccc1O | x | 36* | 1.2 | -20 | x | 0.64 | -24
O=C(NCCCc1ccccc1)c1ccc(CS(=O)Cc2ccc(Cl)cc2)o1 (stereo unspecified) | x | 39* | 0.94 | 6 | x | 0.61 | -22
C/C(Cc1ccccc1)=N\NC(=O)CNC(=O)c1ccc(C(C)(C)C)cc1 | 1 | 7 | 1 | -4 | 1 | 0.93 | x
Cc1ccc(C2CC(=O)N3CN(c4ccc(Br)cc4)CSC3=C2C#N)o1 (stereo unspecified) | 27 | -47 | 0.39 | 61* | 0.7 | 1.5 | x | mIAP inh conf=63*
O=C(COc1ccccc1C(=O)N/N=C\c1ccc(O)c(O)c1)N/N=C/c1ccc(O)c(O)c1 | 49 | 58* | 0.27 | 73* | 0.5 | 0.42 | 3 | mIAP inh conf=82*
Oc1ccc(-c2csc(-c3cccnc3)n2)cc1O | x | 41* | 0.75 | 25 | x | 0.59 | 6
O=C(NC(=S)NNC(=O)c1ccc(Cl)cc1Cl)c1cccnc1 | -3 | -5 | 0.73 | 27 | 1 | 1.1 | x
CCOc1ccccc1/C=C(\C#N)C(=O)NC1CC1 | x | -11 | 1.1 | -8 | x | 1.1 | x
CN(C)c1ccc(N=Nc2ccccc2Br)cc1 | x | 42* | 0.81 | 18 | x | 0.58 | -104*
COCCCNC(=O)Cc1ccc(S(=O)(=O)N2CCOCC2)s1 | x | -2 | 0.91 | 9 | x | 1 | x
O=C(COc1ccc(Br)cc1F)Nc1nnc(C2CC2)s1 | x | -4 | 0.96 | 4 | x | 1 | x
O=C(CSc1nnc2ccccn12)NC(=O)c1ccccc1Cl | x | -5 | 0.99 | 1 | x | 1.1 | x
O=C(NCCCN1CCOCC1)C(=O)N/N=C/c1ccccc1O | x | -100 | 1.2 | -18 | x | 2* | 28
O=C(c1ccc2nc(-c3ccco3)c(-c3ccco3)nc2c1)N1CCN(c2ccccc2)CC1 | 1 | -5 | 0.84 | 16 | 1 | 1 | x
COc1ccc(C(CNC(=O)c2cc(S(=O)(=O)N3CCCC3)ccc2Cl)N2CCCC2)cc1 (stereo unspecified) | x | -1 | 1.1 | -11 | x | 1 | x
CCN1CCN(C(=O)CCc2nnc3ccc(N4CCC5(CC4)OCCO5)nn23)CC1 | x | -6 | 0.93 | 7 | x | 1.1 | x
C[n+]1ccn(CC(=O)c2ccc(Br)cc2)c1 | -4 | -2 | 0.94 | 6 | 1 | 1 | x
COc1ccc(SC[C@H](Cc2ccccc2)N2CC[C@@H](C)CCC2=O)cc1 | x | -4 | 0.97 | 3 | x | 1 | x
CC(=O)Nc1ccc(S(=O)(=O)N(C)CCOCc2ccccc2)cc1 | -3 | 38* | 0.99 | 0 | 1 | 0.62 | -45
CC(=O)c1c(C)oc2ccc(NS(=O)(=O)c3ccc(O)c(C(=O)O)c3)cc12 | 6 | -5 | 0.87 | 13 | 0.9 | 1 | x
SMILES | bIAP inhibitor | hIAP block | mIAP act | mIAP block | bIAP activator | hIAP activ | hIAP act conf | others
COc1ccc(NC(=O)Nc2ccc(F)c(Cl)c2)cc1 | 3 | 9 | 1.9 | -89 | 1 | 0.91 | x
O=c1c2cc(O)c(O)cc2oc2cc(O)c(C3OC(CO)C(O)C(O)C3O)c(O)c12 (stereo unspecified) | x | 82* | 0.69 | 30 | x | 0.18 | -148*
COc1cccc(C2=NOC(C(=O)Nc3ccc4c(c3)OCO4)C2)c1OC (stereo unspecified) | x | 9 | 0.92 | 8 | x | 0.91 | x
COc1ccc(NC(=O)C2CCN(S(=O)(=O)c3ccc(C)cc3)CC2)cc1OC | 8 | -12 | 1.2 | -23 | 0.9 | 1.1 | x
Cc1ccc(/C=C2\SC(=S)N(CC3CCCO3)C2=O)o1 (stereo unspecified) | x | -19 | 0.83 | 17 | x | 1.2 | x
COc1ccc(OC)c(/C=N/NC(=O)c2[nH]ncc2Br)c1 | x | -69 | 1.1 | -6 | x | 1.7 | x
CCn1nc(NS(=O)(=O)c2ccccc2)c2cc3ccc(C)cc3nc21 | x | 39* | 0.97 | 3 | x | 0.61 | -1
Cc1ccc(S(=O)(=O)NC(CC(=O)NCC2CCCO2)c2ccco2)cc1 (stereo unspecified) | 2 | 39* | 1.1 | -15 | 1 | 0.61 | -3
CC(C)n1cc(CN2CCC(C(=O)Nc3cccc(-c4cccc(Cl)c4)c3)CC2)cn1 | x | i | 6* | -495 | x | 8.8* | -97* | mIAP inh conf=-297
COc1ccc(S(=O)(=O)N2CCOCC2)cc1NC(=O)CN1C(=O)NC2(CCCC2)C1=O | x | -17 | 1.2 | -20 | x | 1.2 | x
CSc1ncccc1C(=O)OCC(=O)Nc1ccc(N2CCOCC2)cc1 | x | -7 | 0.99 | 1 | x | 1.1 | x
CCn1nc(C)c(CN2CCC(C(=O)Nc3cccc(-c4cccc(F)c4)c3)CC2)c1C | x | i | 4.9* | -387 | x | 6.1* | 51 | mIAP inh conf=-208
COc1cccc(/C=N/NC(=O)c2cc(-c3cccn3C)n[nH]2)c1O | -2 | -145 | 0.64 | 36 | 1 | 2.4* | -1
Nc1cc(Nc2ccccc2)ccn1 | x | 38* | 0.96 | 4 | x | 0.62 | 8
CCN(C(=O)CSc1n[nH]c(N)n1)c1cccc2ccccc12 | x | -30 | 1 | -1 | x | 1.3 | x
N#Cc1sc2nc(C3CC3)cc(-c3ccccc3)c2c1N | 15 | -29 | 1.1 | -14 | 0.9 | 1.3 | x
COc1ccccc1NC(=S)NCCSc1ccc(Cl)cc1 | 1 | 7 | 1.6 | -59 | 1 | 0.93 | x
O=c1c(OC2OC(CO)C(O)C(O)C2O)c(-c2ccc(O)c(O)c2)oc2cc(O)cc(O)c12 (stereo unspecified) | 18 | 56* | 0.86 | 14 | 0.8 | 0.44 | -43

Bioassay records deposited in PubChem BioAssay by Sanford-Burnham Center for Chemical Genomics.
